This passage reports folding enthalpy and Tm results from the array DNA melting data of Ke et al. (doi:10.1101/2024.01.08.574731).

Series [1] is described as follows: folding enthalpy; higher = less favourable; fluorescence melt of hairpins on a sequencing array, two-state fit. As to conditions: sodium 0.088 M. In short, it runs like this:
(§1)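 Melting temperature and folding enthalpy were obtained by bootstrapped two-state fitting. Fits used Cy3 fluorescence of library hairpins with annealed Cy3 and quencher oligos on a sequenced MiSeq flow cell, imaged in 50 mM Na-HEPES pH 8.0, 25 mM NaCl in 2.5 °C steps up to 60 °C and normalised to pre-quench Cy3 and control constructs. Four replicates were combined by inverse-variance weighting, and fitted temperatures were raised by 9.35 °C to match UV melts.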

Series [2] in a line: melting temperature; fluorescence melt of hairpins on a sequencing array, two-state fit, raised by 9.35 °C to match UV melts. As to conditions: sodium 0.088 M. An outline of the steps: as §1

Take GCTGCGGGAAACCGTAGC (((.(((....))).))): the folding enthalpy in series [1] was -49.1 kcal/mol. Moreover, in series [2], the Tm is 58.5 °C.

As to GCTGCTCGAAAGAGAAGC (((.(((....))).))), the folding enthalpy in series [1] is -37.6 kcal/mol. Moreover, in series [2], the Tm worked out at 55.5 °C.

GCTGCTGGAAACAACAGC ((((.((....)).)))): the folding enthalpy in series [1] is -32.8 kcal/mol. In addition, the Tm in series [2] came to 47.2 °C.

Consider GCTGGACGAAAGTCAGC (((.(((....)))))), for which the folding enthalpy in series [1] was -30.6 kcal/mol. In addition, the Tm in series [2] came out at 56.1 °C.

Take GCTGGAGGAAACCCCAGC (((((.(....).))))): the folding enthalpy in series [1] is -38.7 kcal/mol. Also, in series [2], the Tm turned out to be 52.8 °C.

Regarding GCTGGAGGAAACTCCGGC ((.((((....)))).)), the folding enthalpy in series [1] is -40.4 kcal/mol. Also, the Tm in series [2] came to 57.1 °C.

Take GCTGGAGGAAACTTCAGC ((((.((....)).)))): in series [1], the folding enthalpy is -40.8 kcal/mol. The Tm in series [2] is 50 °C.

On to GCTGGATCGAAAGATAGC (((..(((....)))))), for which, in series [1], the folding enthalpy is -21 kcal/mol. For the same sequence, the Tm in series [2] is 30.8 °C.

Take GCTGGCCCGAAAGGGAGC (((..(((....)))))): in series [1], the folding enthalpy was -12.7 kcal/mol. The Tm in series [2] is 44 °C.

In the case of GCTGGCGAAAGCCAAGC ((((((....))).))), the folding enthalpy in series [1] was -20.2 kcal/mol. The Tm in series [2] came to 66.5 °C.

GCTGGCGAAAGCCCTAGC ((((((....)))..))): in series [1], the folding enthalpy was -12 kcal/mol. Besides, in series [2], the Tm was found to be 40.9 °C.

For the sequence GCTGGCGAAAGCCTAGC ((((((....))).))), the folding enthalpy in series [1] was -19.4 kcal/mol. The Tm in series [2] is 59.3 °C.

On to GCTGGGCCGAAAGGCAGC (((..(((....)))))), for which the folding enthalpy in series [1] is -13.3 kcal/mol. Also, the Tm in series [2] is 48.5 °C.

For GCTGGGCGAAAGCACCGC ((.(.((....)).).)), the folding enthalpy in series [1] was -20.7 kcal/mol. Besides, in series [2], the Tm came out at 52.7 °C.

In the case of GCTGGGCGAAAGCCGGGC ((..(((....)))..)), the folding enthalpy in series [1] is -19.3 kcal/mol. For the same sequence, the Tm in series [2] was 55.6 °C.

On to GCTGGGCGAAAGCCTTGC ((..(((....)))..)), for which, in series [1], the folding enthalpy was -17.1 kcal/mol. Besides, in series [2], the Tm was found to be 53.2 °C.

For GCTGGTACGAAAGTAAGC (((..(((....)))))), in series [1], the folding enthalpy was -16.2 kcal/mol. In series [2], the Tm is 34.2 °C.

With GCTGGTCGAAAGACAGC (((.(((....)))))), the folding enthalpy in series [1] is -27.3 kcal/mol. The Tm in series [2] came to 54.7 °C.

GCTGGTGGAAACATCAGC ((((.((....)).)))): the folding enthalpy in series [1] is -39.5 kcal/mol. For the same sequence, the Tm in series [2] worked out at 53.4 °C.

With GCTGGTGGAAACGCCAGC (((((.(....).))))), the folding enthalpy in series [1] was -52.9 kcal/mol. In series [2], the Tm is 61.8 °C.

Turning to GCTGTAACGAAAGTTAGC (((..(((....)))))), the folding enthalpy in series [1] is -20.5 kcal/mol. Besides, in series [2], the Tm was 35 °C.

GCTGTACCGAAAGGTAGC (((..(((....)))))): the folding enthalpy in series [1] was -15.4 kcal/mol. The Tm in series [2] was 43.7 °C.

With GCTGTACGAAAGTAAGC (((.(((....)))))), the folding enthalpy in series [1] was -27.1 kcal/mol. In addition, the Tm in series [2] worked out at 49.2 °C.

Consider GCTGTAGGAAACTATGGC ((..(((....)))..)), for which the folding enthalpy in series [1] is -26.3 kcal/mol. For the same sequence, the Tm in series [2] came to 34.7 °C.

Consider GCTGTCCGAAAGGAAAGC (((.(((....))).))), for which, in series [1], the folding enthalpy is -37.8 kcal/mol. Further, the Tm in series [2] was 53.7 °C.

In the case of GCTGTCGAAAGACAAGC ((((((....))).))), the folding enthalpy in series [1] is -27.8 kcal/mol. Also, the Tm in series [2] was determined as 54.4 °C.

Turning to GCTGTCGAAAGACATAGC ((((((....)))..))), the folding enthalpy in series [1] is -16.4 kcal/mol. For the same sequence, in series [2], the Tm was 45.1 °C.

On to GCTGTCGAAAGACGCAGC ((((((....)))..))), for which, in series [1], the folding enthalpy is -14.1 kcal/mol. Besides, in series [2], the Tm amounted to 46.6 °C.

Take GCTGTCGAAAGACGTAGC ((((((....)))..))): the folding enthalpy in series [1] is -22.7 kcal/mol. For the same sequence, the Tm in series [2] was 48.1 °C.

Turning to GCTGTGCGAAAGCAAGGC ((..(((....)))..)), the folding enthalpy in series [1] was -20 kcal/mol. Besides, the Tm in series [2] worked out at 50.6 °C.

GCTGTGCGAAAGCAGAGC (((.(((....))).))): in series [1], the folding enthalpy is -56 kcal/mol. The Tm in series [2] stood at 57.8 °C.

In the case of GCTGTGCGAAAGCATAGC (((.(((....))).))), the folding enthalpy in series [1] is -57.9 kcal/mol. In addition, in series [2], the Tm was found to be 59.4 °C.

As to GCTGTGCGAAAGCATCGC ((..(((....)))..)), in series [1], the folding enthalpy is -17.9 kcal/mol. Further, the Tm in series [2] stood at 44.6 °C.

Take GCTGTGCGAAAGCCCTGC ((.(.((....)).).)): in series [1], the folding enthalpy is -15.3 kcal/mol. Besides, the Tm in series [2] turned out to be 41.9 °C.

With GCTGTGGGAAACCATGGC ((..(((....)))..)), in series [1], the folding enthalpy is -33.5 kcal/mol. Also, in series [2], the Tm amounted to 44.5 °C.

On to GCTGTTCCGAAAGGAAGC (((..(((....)))))), for which, in series [1], the folding enthalpy is -14 kcal/mol. In addition, the Tm in series [2] amounted to 35.1 °C.
